In ChEMBL document CHEMBL1833840, “RGD mimetics containing phthalimidine fragment as novel ligands of fibrinogen receptor” (Bioorg Med Chem Lett, 2011):

Legend:
Platelet = experiment: Inhibition of ADP-induced platelet aggregation in human platelet rich plasma by Borns method; assay type: functional
Method in brief: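 Human platelet-rich plasma stimulated with ADP, with aggregation followed by Born's method.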

[1] = target: Integrin alpha-IIb/beta-3 (Homo sapiens) (UniProt P08514); experiment: Displacement of FITC-labeled fibrinogen from alphaIIbbeta3 in human platelets
Sequence of Integrin alpha-IIb/beta-3 (Homo sapiens) (P08514 whole entry, looked up): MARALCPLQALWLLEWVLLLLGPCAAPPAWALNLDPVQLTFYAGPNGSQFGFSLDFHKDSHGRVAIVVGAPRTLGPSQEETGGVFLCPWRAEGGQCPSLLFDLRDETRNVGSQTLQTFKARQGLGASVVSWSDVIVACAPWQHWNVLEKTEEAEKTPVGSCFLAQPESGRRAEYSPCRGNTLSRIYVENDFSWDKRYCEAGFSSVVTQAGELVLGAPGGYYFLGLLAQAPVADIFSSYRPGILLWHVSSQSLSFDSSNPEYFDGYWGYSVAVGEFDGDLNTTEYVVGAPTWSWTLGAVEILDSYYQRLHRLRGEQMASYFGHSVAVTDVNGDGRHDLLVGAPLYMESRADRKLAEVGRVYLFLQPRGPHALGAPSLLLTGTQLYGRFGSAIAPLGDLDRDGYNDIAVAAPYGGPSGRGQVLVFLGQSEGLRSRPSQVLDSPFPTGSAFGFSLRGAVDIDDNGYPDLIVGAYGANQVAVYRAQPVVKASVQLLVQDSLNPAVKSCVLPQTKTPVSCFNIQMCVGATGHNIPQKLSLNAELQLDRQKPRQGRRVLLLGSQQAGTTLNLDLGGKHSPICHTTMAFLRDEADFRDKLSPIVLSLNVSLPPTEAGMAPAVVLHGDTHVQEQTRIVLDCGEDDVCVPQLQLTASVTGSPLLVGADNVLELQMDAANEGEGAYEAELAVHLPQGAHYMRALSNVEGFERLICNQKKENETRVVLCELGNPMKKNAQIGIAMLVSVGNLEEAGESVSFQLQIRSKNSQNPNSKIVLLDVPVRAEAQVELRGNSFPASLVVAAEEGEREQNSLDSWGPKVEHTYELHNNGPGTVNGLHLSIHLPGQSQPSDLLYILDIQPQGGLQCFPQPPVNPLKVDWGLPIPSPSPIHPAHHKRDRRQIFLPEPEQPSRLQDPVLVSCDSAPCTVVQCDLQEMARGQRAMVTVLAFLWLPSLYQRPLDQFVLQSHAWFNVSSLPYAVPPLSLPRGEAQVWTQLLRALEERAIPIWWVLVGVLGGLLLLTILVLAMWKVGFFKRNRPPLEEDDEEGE

Row | Structure (SMILES) | IC50 (Platelet) | IC50 [1]
1 | O=C(O)CN1Cc2ccc(NC(=O)c3ccc(C4CCNCC4)cc3)cc2C1=O | 24000 nM | 270 nM
2 | O=C(O)CN1Cc2ccc(NC(=O)c3ccc4c(c3)CNCC4)cc2C1=O | 120000 nM | 1200 nM
3 | O=C(O)CCN1Cc2ccc(NC(=O)CCCC3CCNCC3)cc2C1=O | 5900 nM | 5.5 nM
4 | O=C(O)CCN1Cc2ccc(NC(=O)c3ccc(C4CCNCC4)cc3)cc2C1=O | 9600 nM | 6.8 nM
5 | O=C(O)CCCN1Cc2ccc(NC(=O)CCCC3CCNCC3)cc2C1=O | 51000 nM | 
6 | O=C(O)CCCN1Cc2ccc(NC(=O)c3ccc(C4CCNCC4)cc3)cc2C1=O | 410000 nM | 
7 | O=C(O)CCCN1Cc2ccc(NC(=O)c3ccc4c(c3)CNCC4)cc2C1=O | 330000 nM | 
8 | Cc1ccc(S(=O)(=O)N[C@@H](CNC(=O)Cc2cn(CCCC3CCNCC3)c3ccccc23)C(=O)O)cc1 | 4500 nM | 
9 | O=C(O)CN1Cc2ccc(NC(=O)CCCC3CCNCC3)cc2C1=O | 66000 nM | 
10 | CC(CC(=O)O)N1Cc2ccc(NC(=O)CCCC3CCNCC3)cc2C1=O (racemic) | 5400 nM | 350 nM
11 | CC(CC(=O)O)N1Cc2ccc(NC(=O)c3ccc(C4CCNCC4)cc3)cc2C1=O (racemic) | 6200 nM | 
12 | CC(CC(=O)O)N1Cc2ccc(NC(=O)c3ccc(N4CCNCC4)cc3)cc2C1=O (racemic) | 3740 nM | 37 nM

The next compounds have a lower IC50 (Platelet) than those just listed; values first:

Row | IC50 (Platelet) | IC50 [1] | Structure (SMILES)
13 | 540 nM |  | O=C(O)CCN1Cc2ccc(NC(=O)c3ccc(N4CCNCC4)cc3)cc2C1=O
14 | 1100 nM | 6.5 nM | O=C(O)CCN1Cc2ccc(NC(=O)c3ccc4c(c3)CNCC4)cc2C1=O
15 | 1100 nM | 22 nM | O=C(O)CCNC(=O)CCNC(=O)c1ccc2c(c1)CNCC2
16 | 90 nM |  | N=C(N)c1ccc(C(=O)Nc2ccc3c(c2)CCN(CC(=O)O)C3)cc1
17 | 25 nM |  | O=C(O)CCNC(=O)c1ccc2c(c1)C(=O)N(CCC1CCNCC1)C2
18 | 86 nM | 6.5 nM | CC(CC(=O)O)N1Cc2ccc(NC(=O)c3ccc4c(c3)CNCC4)cc2C1=O (racemic)
